# Data reported in ChEMBL document CHEMBL2384964, “Dual-acting histone deacetylase-topoisomerase I inhibitors” (Bioorg Med Chem Lett, 2013).
# Activity calls are given as the source filed them. The calls are words filed in the database; no cut-off is given here.
# Columns and labels:
# DU-145 = assay: Cytotoxicity against human DU145 cells assessed as inhibition of cell viability after 72 hrs by MTS assay; assay type: functional, cell-based; details: DU-145, 72 h
# How it was run: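 DU-145 prostate carcinoma cells exposed to compound for 72 h; viability read by MTS assay. IC50 values are means of two experiments, each run in triplicate.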
# [1] = biological target: T1, DNA topoisomerase 1 (Homo sapiens) (UniProt P11387); assay: Inhibition of topoisomerase-1 (unknown origin) assessed as reduction of pBR322 plasmid DNA relaxation at 50 uM after 30 mins by agarose gel electrophoresis
# T1 sequence (whole entry): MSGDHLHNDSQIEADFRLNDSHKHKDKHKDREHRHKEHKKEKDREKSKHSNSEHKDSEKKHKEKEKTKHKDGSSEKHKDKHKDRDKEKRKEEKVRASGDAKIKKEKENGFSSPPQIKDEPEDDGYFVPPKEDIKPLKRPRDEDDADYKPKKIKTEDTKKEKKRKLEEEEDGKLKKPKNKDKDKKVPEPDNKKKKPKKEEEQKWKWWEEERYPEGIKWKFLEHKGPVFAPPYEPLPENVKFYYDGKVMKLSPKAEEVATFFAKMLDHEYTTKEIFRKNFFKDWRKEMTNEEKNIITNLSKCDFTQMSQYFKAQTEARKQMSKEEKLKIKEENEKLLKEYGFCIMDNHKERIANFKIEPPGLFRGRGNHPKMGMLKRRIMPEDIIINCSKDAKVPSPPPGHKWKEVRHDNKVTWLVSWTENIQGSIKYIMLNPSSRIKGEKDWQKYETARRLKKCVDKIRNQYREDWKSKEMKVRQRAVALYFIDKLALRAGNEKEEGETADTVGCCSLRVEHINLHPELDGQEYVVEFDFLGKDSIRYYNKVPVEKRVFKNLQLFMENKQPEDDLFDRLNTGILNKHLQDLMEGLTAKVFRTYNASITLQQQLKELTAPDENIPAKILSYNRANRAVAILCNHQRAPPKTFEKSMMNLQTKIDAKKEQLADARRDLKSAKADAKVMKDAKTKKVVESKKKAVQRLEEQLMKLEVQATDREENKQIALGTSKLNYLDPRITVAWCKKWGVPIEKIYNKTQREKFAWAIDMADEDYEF
# How it was run: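 Supercoiled pBR322 plasmid incubated with Topo I, test agents at 50 μM, SN-38 as positive control. Reactions stopped with SDS, run on agarose gel, DNA stained with a nucleic acid dye; relaxation judged by band migration.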
# Histone deacetylase 8 = biological target: T2, Histone deacetylase 8 (Homo sapiens, UniProt Q9BY41); assay: Inhibition of HDAC8 in human HeLa cells using Fluor-de-Lys as substrate after 15 mins by fluorescence assay; assay type: cell-based
# T2 sequence (Q9BY41 whole entry): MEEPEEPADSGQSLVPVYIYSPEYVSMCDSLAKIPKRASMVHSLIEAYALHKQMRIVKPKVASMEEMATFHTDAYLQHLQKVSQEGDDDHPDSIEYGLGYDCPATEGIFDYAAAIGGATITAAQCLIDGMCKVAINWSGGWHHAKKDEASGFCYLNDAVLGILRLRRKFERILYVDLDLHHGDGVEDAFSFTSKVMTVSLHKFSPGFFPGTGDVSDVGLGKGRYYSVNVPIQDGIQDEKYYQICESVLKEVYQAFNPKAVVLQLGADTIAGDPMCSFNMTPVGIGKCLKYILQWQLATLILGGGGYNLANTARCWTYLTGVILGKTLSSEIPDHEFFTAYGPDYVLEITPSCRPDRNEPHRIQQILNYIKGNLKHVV
# [2] = biological target: T3, Protein deacetylase HDAC6 (Homo sapiens, UniProt Q9UBN7); assay: Inhibition of HDAC6 in human HeLa cells using Fluor-de-Lys as substrate after 15 mins by fluorescence assay; assay type: cell-based
# T3 sequence (Q9UBN7 whole entry): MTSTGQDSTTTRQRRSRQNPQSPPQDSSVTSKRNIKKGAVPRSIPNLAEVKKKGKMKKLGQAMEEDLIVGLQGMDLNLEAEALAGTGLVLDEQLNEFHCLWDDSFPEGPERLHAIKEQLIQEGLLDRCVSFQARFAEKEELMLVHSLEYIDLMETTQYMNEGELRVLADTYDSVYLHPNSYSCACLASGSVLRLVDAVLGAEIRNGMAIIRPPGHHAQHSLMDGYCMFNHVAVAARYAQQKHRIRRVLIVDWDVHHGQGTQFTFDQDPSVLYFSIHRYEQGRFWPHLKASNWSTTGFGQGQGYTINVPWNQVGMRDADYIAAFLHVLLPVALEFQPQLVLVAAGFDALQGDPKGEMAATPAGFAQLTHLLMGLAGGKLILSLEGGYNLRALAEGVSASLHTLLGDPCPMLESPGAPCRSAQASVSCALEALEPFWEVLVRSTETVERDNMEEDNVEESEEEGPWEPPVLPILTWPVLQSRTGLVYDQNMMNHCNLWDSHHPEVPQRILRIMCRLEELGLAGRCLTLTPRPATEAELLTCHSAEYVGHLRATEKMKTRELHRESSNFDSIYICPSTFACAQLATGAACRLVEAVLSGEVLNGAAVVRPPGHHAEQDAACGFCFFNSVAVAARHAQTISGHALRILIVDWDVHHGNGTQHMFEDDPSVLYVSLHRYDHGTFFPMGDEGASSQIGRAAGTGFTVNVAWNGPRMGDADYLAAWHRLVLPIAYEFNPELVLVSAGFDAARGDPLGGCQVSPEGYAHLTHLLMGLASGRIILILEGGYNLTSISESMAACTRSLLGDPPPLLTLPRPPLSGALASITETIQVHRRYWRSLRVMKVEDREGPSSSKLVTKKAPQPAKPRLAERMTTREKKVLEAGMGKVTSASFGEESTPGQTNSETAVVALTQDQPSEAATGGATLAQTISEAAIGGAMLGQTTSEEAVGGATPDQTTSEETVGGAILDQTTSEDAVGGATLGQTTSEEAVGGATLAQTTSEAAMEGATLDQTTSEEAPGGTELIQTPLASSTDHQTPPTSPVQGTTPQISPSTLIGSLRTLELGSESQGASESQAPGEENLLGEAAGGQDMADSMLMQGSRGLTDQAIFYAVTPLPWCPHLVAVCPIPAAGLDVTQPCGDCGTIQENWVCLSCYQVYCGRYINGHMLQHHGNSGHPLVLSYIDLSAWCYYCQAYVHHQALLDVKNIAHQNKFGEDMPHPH
# Histone deacetylase 1 [3] = biological target: T4, Histone deacetylase 1 (Homo sapiens, UniProt Q13547); assay: Inhibition of HDAC1 in human HeLa cells using Fluor-de-Lys as substrate after 15 mins by fluorescence assay; assay type: cell-based
# T4 sequence (Q13547 whole entry): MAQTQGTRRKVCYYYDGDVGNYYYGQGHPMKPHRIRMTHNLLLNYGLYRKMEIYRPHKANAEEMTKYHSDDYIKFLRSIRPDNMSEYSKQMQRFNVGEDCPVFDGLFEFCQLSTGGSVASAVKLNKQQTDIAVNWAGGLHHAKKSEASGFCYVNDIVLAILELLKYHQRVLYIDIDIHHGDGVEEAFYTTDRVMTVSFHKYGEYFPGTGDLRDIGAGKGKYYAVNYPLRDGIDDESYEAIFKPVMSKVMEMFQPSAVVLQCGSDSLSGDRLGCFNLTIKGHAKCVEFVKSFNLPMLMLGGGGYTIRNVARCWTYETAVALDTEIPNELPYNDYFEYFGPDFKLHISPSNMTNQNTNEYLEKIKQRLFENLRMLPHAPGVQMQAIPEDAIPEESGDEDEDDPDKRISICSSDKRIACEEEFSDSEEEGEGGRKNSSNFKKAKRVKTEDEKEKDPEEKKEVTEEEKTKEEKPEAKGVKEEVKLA
# Histone deacetylase = assay: Inhibition of HDAC in human HeLa cells using Fluor-de-Lys as substrate after 15 mins by fluorescence assay; assay type: cell-based
# [4] = biological target: T5, Histone deacetylase (Homo sapiens) (UniProt Q13547+O15379+Q9UBN7+Q92769+Q9UQL6+Q8WUI4+Q9BY41+Q96DB2+P56524+Q9UKV0+Q969S8); assay: Inhibition of HDAC in human DU145 cells assessed as upregulation of p21waf1 expression after 24 hrs by Western blot analysis; assay type: cell-based; details: DU-145
# How it was run: (§1)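 DU-145 cells treated for 24 h at 2.5 and 5.0 μM (SAHA, conjugates) or 0.1 and 0.5 μM (SN-38); lysates immunoblotted for p21waf1, with actin as loading control.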
# [5] = biological target: T6, Histone deacetylase 8 (Homo sapiens) (UniProt Q9BY41); assay: Inhibition of HDAC8 in human HeLa cells using Fluor-de-Lys as substrate up to 10 uM after 15 mins by fluorescence assay; assay type: cell-based
# T6 sequence (whole entry): T2 sequence (Q9BY41 whole entry)
# How it was run: (§2)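 Run by a contract testing laboratory, duplicate wells at each concentration; values reported with standard error.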
# Histone deacetylase 1 [6] = biological target: T4, Histone deacetylase 1; assay: Inhibition of HDAC1 in human HeLa cells using Fluor-de-Lys as substrate up to 10 uM after 15 mins by fluorescence assay; assay type: cell-based; how it was run: as §2
# [7] = biological target: T5, Histone deacetylase (Homo sapiens); assay: Inhibition of HDAC in human HeLa cells using Fluor-de-Lys as substrate up to 10 uM after 15 mins by fluorescence assay; assay type: cell-based
# How it was run: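 Enzyme source is HeLa cell nuclear extract with a fluorogenic substrate; fluorescence read near 460 nm. Compound-only wells without enzyme give background (camptothecin emits at 434 nm), which is subtracted. Each value from three independent experiments.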
# [8] = biological target: T5, Histone deacetylase (Homo sapiens); assay: Inhibition of HDAC in human DU145 cells assessed as upregulation of p21waf1 expression at 0.1 to 0.5 uM after 24 hrs by Western blot analysis; assay type: cell-based; details: DU-145; how it was run: as §1
SMILES,IC50 (DU-145) [µM],Topo I inhibition (active/inactive) [1],IC50 (Histone deacetylase 8) [µM],IC50 [2] [µM],IC50 (Histone deacetylase 1 [3]) [µM],IC50 (Histone deacetylase) [µM],inhibition [4],inhibition [5],inhibition (Histone deacetylase 1 [6]),inhibition [7],inhibition [8]
CC[C@@]1(O)C(=O)OCc2c1cc1n(c2=O)Cc2cc3cc(OCc4cn(CCCCCCC(=O)NO)nn4)ccc3nc2-1,2.03,Active,1.05,0.081,0.037,0.0562,,,,,
CCc1c2c(nc3ccc(OCc4cn(CCCCCCCC(=O)NO)nn4)cc13)-c1cc3c(c(=O)n1C2)COC(=O)[C@]3(O)CC,3.51,Active,2.6,0.075,0.369,0.2123,,,,,
CC[C@@]1(O)C(=O)OCc2c1cc1n(c2=O)Cc2cc3cc(OCc4cn(CCCCCC(=O)NO)nn4)ccc3nc2-1,1.95,Active,,,,0.1122,Dose-dependent effect,,,,
CCc1c2c(nc3ccc(OCc4cn(CCCCC(=O)NO)nn4)cc13)-c1cc3c(c(=O)n1C2)COC(=O)[C@]3(O)CC,4.25,Active,,,,0.1554,,,,,
CCc1c2c(nc3ccc(OCc4cn(CCCCCC(=O)NO)nn4)cc13)-c1cc3c(c(=O)n1C2)COC(=O)[C@]3(O)CC,2.05,Active,,0.042,0.129,0.1207,Dose-dependent effect,inactive,,,
CCc1c2c(nc3ccc(OCc4cn(CCCCCCC(=O)NO)nn4)cc13)-c1cc3c(c(=O)n1C2)COC(=O)[C@]3(O)CC,3.11,Active,,0.036,0.05,0.06465,,inactive,,,
CCc1c2c(nc3ccc(OCc4cn(CCCC(=O)NO)nn4)cc13)-c1cc3c(c(=O)n1C2)COC(=O)[C@]3(O)CC,6.27,Active,1.73,0.085,,,,,inactive,inactive,
CCc1c2c(nc3ccc(O)cc13)-c1cc3c(c(=O)n1C2)COC(=O)[C@]3(O)CC [7-ETHYL-10-HYDROXYCAMPTOTHECIN],0.11,,,,,,,,,inactive,Active
CC[C@@]1(O)C(=O)OCc2c1cc1n(c2=O)Cc2cc3cc(OCc4cn(CCCCC(=O)NO)nn4)ccc3nc2-1,2.5,Active,,0.26,0.116,0.1445,,inactive,,,
